According to ChEMBL document CHEMBL1121513, “Separation of potent central and renal dopamine agonist activity in substituted 6-chloro-2,3,4,5-tetrahydro-7,8-dihydroxy-1-phenyl-1H-3-benzazepines” (J Med Chem, 1980):

Legend:
Canis familiaris [1] = assay: Effective Dose (ED15) required to decrease renal vascular resistance by 15% in anesthetized dogs administered intravenously; d = increase in renal resistance were seen; assay type: functional, organism-based; details: Canis lupus familiaris
How it was run: (§1)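 Anesthetized dogs were surgically prepared for electromagnetic measurement of renal and iliac artery blood flow, carotid blood pressure, and ECG-triggered cardiometer heart rate. Drug was infused into an antecubital vein at cumulative, usually threefold increasing doses, 5 min per level. Renal vascular resistance was calculated as mean arterial pressure divided by mean blood flow, with a […] change needed for significance.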

Rattus norvegicus [2] = species on record: Rattus norvegicus; assay: Central dopaminergic activity was determined by testing compound for dopamine agonist activity mediated by adenylase cyclase in rat; assay type: functional, organism-based
Rattus norvegicus [3] = assay: Central dopaminergic activity was determined by testing compound for its ability to produce contralateral rotation in lesioned rat after intracerebrally administration; assay type: functional
Canis familiaris [4] = species on record: Canis familiaris; assay: Potency was expressed as the average maximum cumulative dose required to decrease renal vascular resistance by 15%; assay type: functional, Canis lupus familiaris; how it was run: as §1
Canis familiaris [5] = assay: Effective Dose (ED15) required to decrease renal vascular resistance by 15% in anesthetized dogs administered intravenously; assay type: functional; details: Canis lupus familiaris, iv; how it was run: as §1
Rattus norvegicus [6] = assay: Central dopaminergic activity was determined by testing compound for its ability to produce contralateral rotation in lesioned rat after ip administration; assay type: functional
[7] = Renal vasodilator activity was measured between ED30, measure in iliac vascular resistance (IVR) test, and ED15 RVR; assay type: functional
How it was run: (§2)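 In anesthetized dogs with electromagnetic renal and iliac blood-flow probes, carotid pressure and ECG-triggered heart rate, drug was given as cumulative iv infusions rising about threefold every 5 min. Resistance was pressure divided by flow. Each ratio divides the dose giving a 30% IVR change, a 20% MABP rise or a 20% HR change by the RVR ED15.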

[8] = Renal vasodilator activity was measured between ED20, heart rate (HR) test, and ED15 RVR.; assay type: functional; how it was run: as §2
[9] = Renal vasodilator activity was measured between ED20, measure of mean arterial blood pressure (MABP) test, and ED15 RVR.; assay type: functional; how it was run: as §2

In the case of Oc1ccc(C2CNCCc3cc(O)c(O)cc32)cc1 (configuration not stated), the ED15 (Canis familiaris [1]) is reported as “Significant increases” and the EC50 (Rattus norvegicus [2]) is reported as 500 nM.
Oc1cc2c(c(Cl)c1O)CCNCC2c1ccccc1 (configuration not stated) showed an RD500 (Rattus norvegicus [3]) of 0.22 µg/rat, an Average max (Canis familiaris [4]) of 39% and an ED15 (Canis familiaris [5]) of 3.5 µg/kg. The RD500 (Rattus norvegicus [6]) was 300 µg/kg.
NCCc1ccc(O)c(O)c1 [DOPAMINE] showed an Average max (Canis familiaris [4]) of 36%, an ED15 (Canis familiaris [5]) of 2.7 µg/kg and a Selectivity ratio [7] of 56. It also gave an EC50 (Rattus norvegicus [2]) of 3500 nM, a Selectivity ratio [8] of 141 and a Selectivity ratio [9] of 113.
Work on Oc1ccc(C2CNCCc3c2cc(O)c(O)c3Cl)cc1 (configuration not stated) [FENOLDOPAM] yielded an RD500 (Rattus norvegicus [3]) of 0.5 µg/rat, an Average max (Canis familiaris [4]) of 59% and an ED15 (Canis familiaris [5]) of 0.3 µg/kg. For the same compound, the RD500 (Rattus norvegicus [6]) was 10000 µg/kg, the Selectivity ratio [7] was greater than 6070 and the EC50 (Rattus norvegicus [2]) was 18 nM. For the same compound, the Selectivity ratio [8] was greater than 6072 and the Selectivity ratio [9] was greater than 6072.
Compound Oc1cc2c(cc1O)C(c1ccccc1)CNCC2 (configuration not stated) [SKF-38393] has an RD500 (Rattus norvegicus [3]) of 0.18 µg/rat, an Average max (Canis familiaris [4]) of 19% and an ED15 (Canis familiaris [5]) of 31 µg/kg. The RD500 (Rattus norvegicus [6]) was 700 µg/kg, the Selectivity ratio [7] was 15 and the EC50 (Rattus norvegicus [2]) was 80 nM. It also gave a Selectivity ratio [9] of 10.
